For 5 compounds, Activity results are on record in ChEMBL document CHEMBL1938366, “Synthesis and biological activity of novel barbituric and thiobarbituric acid derivatives against non-alcoholic fatty liver disease” (Eur J Med Chem, 2011).

In series [1] the test system is 3T3-L1. Briefly: Induction of adipogenesis in mouse 3T3L1 cells assessed as increase of adiponectin level at 10 uM after 8 to 12 days (reference value: 843.78 +/- 20.61 ng/ml). Type of series: functional.
Series [2] concerns 3T3-L1. Briefly: Induction of adipogenesis in mouse 3T3L1 cells assessed as decrease of leptin level at 10 uM after 24 hrs (reference value: 3089.21 +/- 33.37 pg/ml). Type of series: functional.
The test system of series [3] is 3T3-L1. Briefly: Induction of adipogenesis in mouse 3T3L1 cells assessed as increase of adiponectin expression at 10 uM after 8 to 12 days relative to control. Type of series: functional.
For series [4], the system named is 3T3-L1. Briefly: Cytotoxicity against mouse 3T3L1 cells assessed as glucose consumption at 10 uM by MTT assay. Conditions: 3t3-l1, 10 µM. Format: cell-based. (In general: Tetrazolium dyes change colour on reduction, which living cells bring about.)
The subject of series [5] is HepG2. Briefly: Cytotoxicity against human HepG2 cells assessed as glucose consumption at 10 uM by MTT assay. Format: cell-based. Particulars: hepg2, 10 µM.
Series [6] relates to HepG2. Briefly: Cytotoxicity against human HepG2 cells assessed as glucose consumption at 10 uM by MTT assay in presence of insulin. Format: cell-based. Particulars: hepg2, 10 µM. The method in brief: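 HepG2 cells; glucose consumption measured with insulin co-present at 0.1 µM. Full procedure given in supplementary data (S3).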
Series [7] relates to Rattus norvegicus. Briefly: Hepatoprotective activity against high fat/high calorie diet-induced non-alcoholic fatty liver disease in Wistar rat assessed as serum leptin levels at 50 mg/kg, po qd for 4 weeks (reference value: 7.59 +/- 2.36 ng/ml). Type of series: functional.
Series [8] has as its system Rattus norvegicus. Briefly: Hepatoprotective activity against high fat/high calorie diet-induced non-alcoholic fatty liver disease in Wistar rat assessed as HOMA-IR levels at 50 mg/kg, po qd for 4 weeks (reference value: 15.31 +/- 0.22). Format: functional.
The test system of series [9] is Rattus norvegicus. Briefly: Hepatoprotective activity against high fat/high calorie diet-induced non-alcoholic fatty liver disease in Wistar rat assessed as reduction of fat accumulation in liver cells at 50 mg/kg, po qd for 4 weeks by oil red O and H & E staining. Type of series: functional, organism-based. Details: dose 50 mg/kg. The method in brief: (§1)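 Male Wistar rats on a high-fat/high-calorie diet were given compound orally at 50 mg/kg once daily for 4 weeks, suspended in Tween 80 and 5% saline. Liver sections were then stained with Oil Red O and H&E and compared against normal-diet and untreated diet-model rats.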

Series [10] concerns Rattus norvegicus. Briefly: Hepatoprotective activity against high fat/high calorie diet induced NAFLD in Wistar rat assessed as restoration of liver cells at 50 mg/kg, po qd for 4 weeks by oil red O and H & E staining. Format: functional, organism-based. Details: dose 50 mg/kg. An outline of the steps: as §1
Series [11] has as its system Rattus norvegicus. Briefly: Hepatoprotective activity against high fat/high calorie diet-induced non-alcoholic fatty liver disease in Wistar rat assessed as decrease in liver/body weight ratio at 50 mg/kg, po qd for 4 weeks (reference value: 4.95 %). Details: scale not given: the % may be the effect or the level left. Type of series: functional.
The subject of series [12] is Rattus norvegicus. Briefly: Toxicity in high fat/high calorie diet-induced non-alcoholic fatty liver disease Wistar rat model assessed as abnormal behavioral at 50 mg/kg, po qd for 4 weeks. More on the design: dose 50 mg/kg, route oral. Format: organism-based. Particulars: in vivo, 672 h.
Series [13] deals with Rattus norvegicus. Briefly: Toxicity in high fat/high calorie diet-induced non-alcoholic fatty liver disease Wistar rat model assessed as physiological signs of toxicity at 50 mg/kg, po qd for 4 weeks. Type of series: organism-based. More on the design: dose 50 mg/kg, route oral. Particulars: in vivo, 672 h.
Series [14] deals with Rattus norvegicus. Briefly: Hepatoprotective activity against high fat/high calorie diet-induced non-alcoholic fatty liver disease in Wistar rat assessed as decreased body weight at 50 mg/kg, po qd for 4 weeks (reference value: 431 +/- 19.4 g). Type of series: functional.
Series [15] deals with Rattus norvegicus. Briefly: Hepatoprotective activity against high fat/high calorie diet-induced non-alcoholic fatty liver disease in Wistar rat assessed as decreased liver weight at 50 mg/kg, po qd for 4 weeks (reference value: 21.4 +/- 3.1 g). Type of series: functional.
The test system of series [16] is Rattus norvegicus. Briefly: Hepatoprotective activity against high fat/high calorie diet-induced non-alcoholic fatty liver disease in Wistar rat assessed as decreased visceral fat assessed per 100 gram of body weight at 50 mg/kg, po qd for 4 weeks (reference value: 4.95 +/- 0.95 g/100g BW). Format: functional.
Series [17] relates to Rattus norvegicus. Briefly: Hepatoprotective activity against high fat/high calorie diet-induced non-alcoholic fatty liver disease in Wistar rat assessed as decreased FBS at 50 mg/kg, po qd for 4 weeks by radioimmunoassay (reference value: 9.23 +/- […] mM). Type of series: functional.
Series [18] has as its system Rattus norvegicus. Briefly: Hepatoprotective activity against high fat/high calorie diet-induced non-alcoholic fatty liver disease in Wistar rat assessed as decreased triglyceride levels at 50 mg/kg, po qd for 4 weeks by radioimmunoassay (reference value: 2.38 +/- 1.20 mM). Format: functional.
Series [19] has as its system Rattus norvegicus. Briefly: Hepatoprotective activity against high fat/high calorie diet-induced non-alcoholic fatty liver disease in Wistar rat assessed as decreased ALT levels at 50 mg/kg, po qd for 4 weeks (reference value: 47.52 +/- 4.98 u/l). Format: functional.
The test system of series [20] is Rattus norvegicus. Briefly: Hepatoprotective activity against high fat/high calorie diet-induced non-alcoholic fatty liver disease in Wistar rat assessed as decreased LDL cholesterol levels at 50 mg/kg, po qd for 4 weeks by radioimmunoassay (reference value: 0.97 +/- 0.31 mM). Type of series: functional.
The subject of series [21] is Rattus norvegicus. Briefly: Hepatoprotective activity against high fat/high calorie diet-induced non-alcoholic fatty liver disease in Wistar rat assessed as decreased HDL cholesterol levels at 50 mg/kg, po qd for 4 weeks by radioimmunoassay (reference value: 1.20 +/- 0.43 mM). Type of series: functional.
Series [22] deals with Rattus norvegicus. Briefly: Hepatoprotective activity against high fat/high calorie diet-induced non-alcoholic fatty liver disease in Wistar rat assessed as insulin at 50 mg/kg, po qd for 4 weeks (reference value: 36.32 +/- 2.97 uU/ml). Format: functional.
For series [23], the system named is Rattus norvegicus. Briefly: Hepatoprotective activity against high fat/high calorie diet-induced non-alcoholic fatty liver disease in Wistar rat assessed as serum adiponectin levels at 50 mg/kg, po qd for 4 weeks (reference value: 10.49 +/- 2.59 ng/ml). Format: functional.

Calls of active or inactive are those of the source. The calls are words filed in the database; no cut-off is given here.

`Cc1ccc(NC(=O)COc2ccc(C=C3C(=O)NC(=S)NC3=O)cc2)nc1`: the Activity in the series with 3T3-L1 [1] is 1239.44 ng/mL; with 3T3-L1 [2], 1514.81 pg/mL; with 3T3-L1 [3], 146.94%; in the series on 3T3-L1 [4] it was “Non-toxic”.

For the compound `O=C(COc1ccc(C=C2C(=O)NC(=O)NC2=O)cc1)Nc1ccccc1`, the Activity is 1111.73 ng/mL in the series with 3T3-L1 [1], 1856.32 pg/mL in the series on 3T3-L1 [2], 135.18% in the series on 3T3-L1 [3] and “Non-toxic” in the series with 3T3-L1 [4].

On to `CN(CCOc1ccc(CC2SC(=O)NC2=O)cc1)c1ccccn1` (stereo not drawn) [ROSIGLITAZONE], for which the Activity in the series with HepG2 [5] amounted to 15.58%; with HepG2 [6], 29.41%; with 3T3-L1 [1], 1324.73 ng/mL; in the series on 3T3-L1 [2], 1773.67 pg/mL; with 3T3-L1 [3] it was 157.31%.

As to `O=C(COc1ccc(C=C2C(=O)NC(=O)NC2=O)cc1)Nc1ccccn1`, the Activity in the series with Rattus norvegicus [7] was 6 ng/mL; with Rattus norvegicus [8] it was 7.03; in the series on Rattus norvegicus [11] it was 4.34%; in the series on 3T3-L1 [1], 1639.61 ng/mL; in the series on 3T3-L1 [2] it was 1271.98 pg/mL; in the series with Rattus norvegicus [12], “Non-toxic”. Further, the Activity result was “Non-toxic” in the series on Rattus norvegicus [13]; 180.32% in the series with 3T3-L1 [3]; “Non-toxic” with 3T3-L1 [4]; 360.5 g with Rattus norvegicus [14]; 16 g in the series with Rattus norvegicus [15]; 3.98 g in the series with Rattus norvegicus [16]. Further, the Activity in the series on Rattus norvegicus [17] is on record as 4.73 mM; in the series with Rattus norvegicus [18] it was 1.02 mM; in the series on Rattus norvegicus [19] it was 33.06 U/L; in the series on Rattus norvegicus [20] it was 0.18 mM; with Rattus norvegicus [21], 1.11 mM; with Rattus norvegicus [22] it was 33.43 uU/ml. For the same compound, the Activity in the series on Rattus norvegicus [23] stood at 12.53 µg/mL. The outcome with Rattus norvegicus [9] and in the series with Rattus norvegicus [10] was Active.

In the case of `O=C(COc1ccc(C=C2C(=O)NC(=O)NC2=O)cc1)Nc1ccc(F)c(F)c1`, the Activity in the series with 3T3-L1 [1] is 1322.02 ng/mL; in the series on 3T3-L1 [2], 1571.98 pg/mL; in the series on 3T3-L1 [3] it was 143.8%; in the series with 3T3-L1 [4] it was “Non-toxic”.
